Measured values from article PMC9835613 (Chemosphere, 2022).
Where “and” joins values, the source holds several entries; their conditions need not be identical. Equal values may be shown once. Marks after values point to notes of the source that are not given here.

Tests used:
[1] = TCDD body burden and elimination in embryos, GC-HRMS; assay type: in vivo, zebrafish (Danio rerio); details: for body burden relative to the 50 ppt dose: 24 hpf; for Concentration of TCDD detected per embryo (body burden): 1 h at 4 hpf, mean; for half-life: zebrafish, whole embryo (pooled embryos), other: waterborne exposure
How it was run: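 AB zebrafish embryos, screened at 3 hpf, exposed at 4 hpf (20 per 2 mL egg water) for 1 h to 50 ppt, 1 ppb or 10 ppb test compound (DMSO stock diluted 1:1000) or paired DMSO, then raised in fresh egg water at 28.5 °C. Dechorionated at 24 hpf. Pooled embryos (7 at 1 and 10 ppb) snap-frozen at 24, 48 and 72 hpf.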

zebrafish = test: Survival of embryos after TCDD exposure; assay type: in vivo, zebrafish (Danio rerio); details: TCDD-exposed groups at 72 hpf; control (DMSO) 96.4%, p = 0.49
zebrafish metabolome = test: Non-targeted LC-HRMS metabolomics of TCDD-exposed embryos; assay type: in vivo, zebrafish (Danio rerio); details: TCDD exposed vs DMSO
How it was run: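 Embryos given a 1-h exposure at 4 hpf to 50 ppt or 10 ppb test compound, or matched DMSO, pooled (40 and 7 embryos respectively) at 24, 48 and 72 hpf. LC-HRMS used HILIC (25 °C) and C18 (60 °C) columns with 2 mM ammonium acetate/acetonitrile gradients, in negative and positive ion modes.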

[2] = ref Burkhard and Kuehl, 1986; cited from earlier work

Clc1cc2c(cc1Cl)Oc1cc(Cl)c(Cl)cc1O2 [TCDD, 2,3,7,8-tetrachlorodibenzo-p-dioxin]
body burden relative to the 50 ppt dose ([1]; 1 ppb exposure vs 50 ppt exposure): approximately 3 times | Concentration of TCDD detected per embryo (body burden) ([1]; 1 ppb waterborne exposure, 48 HPF): 12.7 pg/embryo | Concentration of TCDD detected per embryo (body burden) ([1]; 1 ppb waterborne exposure, 72 HPF): 4.30* pg/embryo | body burden relative to the 50 ppt dose ([1]; 10 ppb exposure vs 50 ppt exposure): approximately 4.45 times | Concentration of TCDD detected per embryo (body burden) ([1]; 10 ppb waterborne exposure, 24 HPF): 26.6 ± 1.2 pg/embryo and 38.0 ± 4.34 pg/embryo and 38.0* pg/embryo | Concentration of TCDD detected per embryo (body burden) ([1]; 10 ppb waterborne exposure, 48 HPF): 14.7 pg/embryo | Concentration of TCDD detected per embryo (body burden) ([1]; 10 ppb waterborne exposure, 72 HPF): 9.78* pg/embryo | Concentration of TCDD detected per embryo (body burden) ([1]; 50 ppt waterborne exposure, 48 HPF): 5.27 pg/embryo | Concentration of TCDD detected per embryo (body burden) ([1]; 50 ppt waterborne exposure, 72 HPF): 0.407 pg/embryo | half-life ([1]; 1 ppb): 32.7 h | half-life ([1]; 10 ppb): 10.7 h | average survival rate (zebrafish): 96.3% | upregulation of 3a, 7a-Dihydroxy-5b-cholestane (zebrafish metabolome; bile acid biosynthesis pathway): 1.01 fold | decrease of the dihydrotestosterone peak (zebrafish metabolome; every 24 h): 6.02 fold | downregulation of androsterone (zebrafish metabolome; every 24 h): 0.363 fold | upregulation of pregnenolone (zebrafish metabolome; every 24 h): 0.529 fold | downregulation of L-Glutamic acid (glutamate) (zebrafish metabolome; over time): 0.30 fold | downregulation of dopamine (zebrafish metabolome; over time): 0.66 fold | downregulation of gamma-aminobutyric acid (GABA) (zebrafish metabolome; over time): 0.32 fold | Kow [2]: 7.02
